The term inhibition in vivo denotes the change of the read-out against control, counted positive when it falls. The term LD50 denotes the dose at which mortality reaches 50%. A lower LD50 goes with greater toxicity.

For series [1], the system named is Rattus norvegicus. The series can be described thus: Inhibition of the homologous passive cutaneous anaphylaxis (PCA) in rat, administered at a dose of 50 mg/kg intraperitoneally. The following applies: ip, route intraperitoneal. Type of series: functional. The essentials: (§1)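 Rat anti-DNP-As serum (raised with DNP-coupled ascaris plus killed Bordetella pertussis; titer about 1:256 by 48-h PCA) diluted 20-fold in 0.9% saline, given intradermally as 0.1 mL at three shaved-back sites of normal rats, with saline on the other side. After 48 h, 1.0 mL of 0.25% Evans blue containing 2.0 mg of antigen given iv. Read-out is % inhibition ± SD.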

Series [2] has as its system Rattus norvegicus. Description: Inhibition of homologous Passive Cutaneous Anaphylaxis in rat, following 20 mg/kg i.p. administration. It is filed as functional. The following applies: po, in the assay text read “p.o.” for “i.p.”. The gist of the method: as §1
The nature of series [3]: Lethal dose (LD50) determined in male ddY mice. Type of series: toxicity. The following applies: mouse, in vivo. The gist of the method: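 Acute toxicity by the up-down method, five animals per determination, with LD50 reported in mg/kg.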
For series [4], the system named is Rattus norvegicus. Description: Inhibitory activity against the homologous Passive Cutaneous Anaphylaxis (PCA) in rat, administered at a dose of 20 mg/kg perorally. Type of series: functional. The following applies: route oral. The essentials:
as §1

Series [5] concerns Rattus norvegicus. Description: Inhibitory activity against the homologous Passive Cutaneous Anaphylaxis (PCA) in rat, administered at a dose of 50 mg/kg perorally. It is filed as functional. The following applies: route oral. The essentials: as §1
The subject of series [6] is Rattus norvegicus. The series can be described thus: Inhibitory activity against the homologous Passive Cutaneous Anaphylaxis (PCA) in rat, administered at a dose of 100 mg/kg intraperitoneally. Type of series: functional. The following applies: ip, route intraperitoneal. The gist of the method:
as §1

As for `C[S+](C)CCC(=O)Nc1ccc(OCC(O)COC2CCCCC2)cc1` (centres undefined), the inhibition in vivo at 50 mg/kg in the series on Rattus norvegicus [1] is -7.4%. In the series on Rattus norvegicus [2], the inhibition in vivo at 20 mg/kg was 10.2%.

In the case of `CCOCC(COc1ccc(NC(=O)CC[S+](C)C)cc1)OCC` (centres undefined), the inhibition in vivo at 50 mg/kg in the series on Rattus norvegicus [1] worked out at 5.1%. Moreover, the inhibition in vivo at 20 mg/kg in the series on Rattus norvegicus [2] came to 0.1%.

As to `C[S+](C)CCC(=O)Nc1ccc(O)cc1`, the inhibition in vivo at 50 mg/kg in the series on Rattus norvegicus [1] was determined as 9.7%. Besides, in the series with Rattus norvegicus [2], the inhibition in vivo at 20 mg/kg came to 21.9%.

As for `C[S+](C)CCC(=O)Nc1ccc(OCC(O)COc2ccccc2)cc1` (centres undefined), the inhibition in vivo at 50 mg/kg with Rattus norvegicus [1] is 4.6%. In addition, the inhibition in vivo at 20 mg/kg with Rattus norvegicus [2] turned out to be 14.4%.

The molecule `C[S+](C)CCC(=O)Nc1ccc(OCC(O)CO)cc1.Cc1ccc(S(=O)(=O)[O-])cc1` (centres undefined) displayed an LD50 in series [3] of 1040 mg/kg. For the same molecule, the figures for the inhibition in vivo at 20 mg/kg with Rattus norvegicus [4] and in the series with Rattus norvegicus [2] were 1.4% and 38.7%, respectively. The inhibition in vivo at 50 mg/kg worked out at 34.9% in the series with Rattus norvegicus [1] and 18.6% with Rattus norvegicus [5].

`C[S+](C)CCC(=O)Nc1ccc(OCCCO)cc1.Cc1ccc(S(=O)(=O)[O-])cc1` had an LD50 in series [3] of 324 mg/kg.

Take `COCC(COc1ccc(NC(=O)CC[S+](C)C)cc1)OC` (centres undefined): in the series with Rattus norvegicus [1], the inhibition in vivo at 50 mg/kg stood at 10.5%. Moreover, the inhibition in vivo at 20 mg/kg with Rattus norvegicus [2] came to 17.9%.

In the case of `CCOCC(O)COc1ccc(NC(=O)CC[S+](C)C)cc1` (centres undefined) [SUPLATAST TOSILATE], the inhibition in vivo at 50 mg/kg with Rattus norvegicus [1] was determined as 35.5%. The inhibition in vivo at 20 mg/kg in the series on Rattus norvegicus [2] was 28.9%.

Take `C[S+](C)CCC(=O)Nc1ccc(F)cc1`: the inhibition in vivo at 50 mg/kg in the series on Rattus norvegicus [1] worked out at 1.2%. Also, the inhibition in vivo at 20 mg/kg in the series with Rattus norvegicus [2] worked out at 4%.

On to `CCOCC(COc1ccc(NC(=O)CC[S+](C)C)cc1)OC(C)=O` (centres undefined), for which the inhibition in vivo at 50 mg/kg in the series on Rattus norvegicus [1] stood at 30.2%. Also, the inhibition in vivo at 20 mg/kg in the series with Rattus norvegicus [2] is 35.1%.

Turning to `CCCOc1ccc(NC(=O)CC[S+](C)C)cc1.Cc1ccc(S(=O)(=O)[O-])cc1`, in series [3], the LD50 was determined as 97 mg/kg. Moreover, the inhibition in vivo at 50 mg/kg in the series with Rattus norvegicus [1] was found to be 29.8%. For the same molecule, in the series on Rattus norvegicus [2], the inhibition in vivo at 20 mg/kg turned out to be 13.8%.

`Cc1ccc(NC(=O)CC[S+](C)C)cc1`: the inhibition in vivo at 50 mg/kg with Rattus norvegicus [1] worked out at 22%. Further, the inhibition in vivo at 20 mg/kg in the series with Rattus norvegicus [2] was found to be 18.9%.

Turning to `COc1ccc(NC(=O)CC[S+](C)C)cc1`, the inhibition in vivo at 50 mg/kg in the series with Rattus norvegicus [1] was found to be 17.4%. Besides, the inhibition in vivo at 20 mg/kg in the series with Rattus norvegicus [2] was -4.4%.

As for `CCCCOCC(O)COc1ccc(NC(=O)CC[S+](C)C)cc1` (centres undefined), in the series on Rattus norvegicus [1], the inhibition in vivo at 50 mg/kg came out at 4.4%. The inhibition in vivo at 20 mg/kg in the series with Rattus norvegicus [2] was determined as 7.9%.

On to `CCOCC(COc1ccccc1NC(=O)CC[S+](C)C)OC(C)=O` (centres undefined), for which the inhibition in vivo at 50 mg/kg in the series with Rattus norvegicus [1] is 20%. Moreover, in the series on Rattus norvegicus [2], the inhibition in vivo at 20 mg/kg is -2%.

With `COCC(O)COc1ccc(NC(=O)CC[S+](C)C)cc1` (centres undefined), in the series with Rattus norvegicus [1], the inhibition in vivo at 50 mg/kg was 24.8%. Besides, in the series with Rattus norvegicus [2], the inhibition in vivo at 20 mg/kg came to 17.7%.

Consider `C[S+](C)CCC(=O)Nc1ccc(CC(=O)O)cc1`, for which the inhibition in vivo at 50 mg/kg in the series with Rattus norvegicus [1] was found to be 25.5%. Also, in the series with Rattus norvegicus [2], the inhibition in vivo at 20 mg/kg was 14.9%.

On to `CCCOCC(O)COc1ccc(NC(=O)CC[S+](C)C)cc1` (centres undefined), for which the inhibition in vivo at 50 mg/kg with Rattus norvegicus [1] turned out to be 13.8%. The inhibition in vivo at 20 mg/kg in the series on Rattus norvegicus [2] is 16.3%.

Take `C[S+](C)CCC(N)=O`: in the series on Rattus norvegicus [1], the inhibition in vivo at 50 mg/kg is 2.4%. Also, the inhibition in vivo at 100 mg/kg in the series with Rattus norvegicus [6] worked out at 13.7%.

With `CCOCC(COc1cccc(NC(=O)CC[S+](C)C)c1)OC(C)=O` (centres undefined), the inhibition in vivo at 50 mg/kg with Rattus norvegicus [1] came out at 17.7%. The inhibition in vivo at 20 mg/kg in the series on Rattus norvegicus [2] amounted to 18.2%.

In the case of `C[S+](C)CCC(=O)Nc1ccc(C(F)(F)F)cc1`, the inhibition in vivo at 50 mg/kg in the series with Rattus norvegicus [1] was -10.3%. Further, the inhibition in vivo at 20 mg/kg in the series on Rattus norvegicus [2] was -7.8%.

`CC(O)COc1ccc(NC(=O)CC[S+](C)C)cc1.Cc1ccc(S(=O)(=O)[O-])cc1` (centres undefined) came in with an LD50 in series [3] of 495 mg/kg.

For `CC(=O)c1ccc(NC(=O)CC[S+](C)C)cc1`, in the series on Rattus norvegicus [1], the inhibition in vivo at 50 mg/kg stood at 25.1%. Also, the inhibition in vivo at 20 mg/kg in the series on Rattus norvegicus [2] was 9%.

Regarding `C[S+](C)CCC(=O)Nc1ccccc1`, in the series with Rattus norvegicus [1], the inhibition in vivo at 50 mg/kg is -8.3%. Further, the inhibition in vivo at 100 mg/kg in the series with Rattus norvegicus [6] was 27.1%.

Turning to `C[S+](C)CCC(=O)Nc1ccc(Cl)cc1`, in the series on Rattus norvegicus [1], the inhibition in vivo at 50 mg/kg turned out to be 0.3%. The inhibition in vivo at 20 mg/kg in the series with Rattus norvegicus [2] is -0.2%.

With `C[S+](C)CCC(=O)NC1CCCCC1`, the inhibition in vivo at 50 mg/kg with Rattus norvegicus [1] was 9%. The inhibition in vivo at 100 mg/kg in the series with Rattus norvegicus [6] was 17%.
